Laboratory results reported in ChEMBL document CHEMBL5724801, “EUbOPEN Chemogenomics Library - Multiplex” (2024).
“And” between values parts separate entries of the source, which are not always exact repeats. Equal entries are not always repeated.

Key:
[1] = tested on: Fibroblast; assay: Multiplex assay against human fibroblast; type: toxicity, cell-based
How it was run: (§1)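 With compound added, live cells were imaged on a CQ1 microscope at 37°C and 5% CO2; staining with Hoechst33342, BioTracker Green Microtubule Cytoskeleton Dye, MitoTracker Red and Annexin V Alexa Fluor 680 had been done at seeding. The CellPathfinder machine-learning gating scheme split cells into Hoechst high-intensity objects or normal cells, normal cells into healthy, pyknosed or fragmented nuclei, and pyknosed cells into mitotic or apoptotic. The tubulin, mitochondrial-mass and membrane-permeability phenotypes are per cents of healthy-nucleus cells.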

[2] = tested on: HEK-293T; assay: Multiplex assay against HEK293T; type: toxicity, cell-based; details: human; how it was run: as §1
[3] = 12 h, 1 µM, compound concentration 1 uM
[4] = 12 h, 10 µM, compound concentration 10 uM
[5] = 24 h, 1 µM, compound concentration 1 uM
[6] = 24 h, 10 µM, compound concentration 10 uM
[7] = 48 h, 1 µM, compound concentration 1 uM
[8] = 48 h, 10 µM, compound concentration 10 uM

## N[C@](CC1c2ccccc2Oc2ccccc21)(C(=O)O)[C@H]1C[C@@H]1C(=O)O
[1]; [3]
  Population Apoptotic (%): 44% and 58%
  Population Fragmented Nuclei (%): 12% and 18%
  Population Healthy Nuclei (%): 73% and 59%
  Population Hoechst High Intensity Objects (%): 4% and 1%
  Population Membrane Permeable-Phenotype (%): 0% and 7%
  Population Mitochondria Different-Phenotype (%): 1%
  Population Mitotic Cells (%): 56% and 41%
  Population Normal (%): 95% and 98%
  Population Pyknosed Nuclei (%): 13% and 21%
  Population Tubulin-Different-Phenotype (%): 27% and 37%
  Total Cell Count: 189 and 113
[1]; [4]
  Population Apoptotic (%): 50% and 26%
  Population Fragmented Nuclei (%): 13% and 20%
  Population Healthy Nuclei (%): 66% and 59%
  Population Hoechst High Intensity Objects (%): 1% and 7%
  Population Membrane Permeable-Phenotype (%): 2% and 0%
  Population Mitochondria Different-Phenotype (%): 2% and 7%
  Population Mitotic Cells (%): 50% and 73%
  Population Normal (%): 98% and 92%
  Population Pyknosed Nuclei (%): 20%
  Population Tubulin-Different-Phenotype (%): 22% and 33%
  Total Cell Count: 203 and 119
[1]; [5]
  Population Apoptotic (%): 68% and 33%
  Population Fragmented Nuclei (%): 12% and 27%
  Population Healthy Nuclei (%): 73% and 49%
  Population Hoechst High Intensity Objects (%): 2% and 4%
  Population Membrane Permeable-Phenotype (%): 2% and 6%
  Population Mitochondria Different-Phenotype (%): 2% and 1%
  Population Mitotic Cells (%): 32% and 66%
  Population Normal (%): 97% and 95%
  Population Pyknosed Nuclei (%): 13% and 22%
  Population Tubulin-Different-Phenotype (%): 25% and 44%
  Total Cell Count: 183 and 123
[1]; [6]
  Population Apoptotic (%): 57% and 35%
  Population Fragmented Nuclei (%): 10% and 18%
  Population Healthy Nuclei (%): 68% and 66%
  Population Hoechst High Intensity Objects (%): 1% and 2%
  Population Membrane Permeable-Phenotype (%): 1%
  Population Mitochondria Different-Phenotype (%): 3% and 4%
  Population Mitotic Cells (%): 42% and 64%
  Population Normal (%): 98% and 97%
  Population Pyknosed Nuclei (%): 20% and 15%
  Population Tubulin-Different-Phenotype (%): 30% and 34%
  Total Cell Count: 193 and 113
[1]; [7]
  Population Apoptotic (%): 62% and 23%
  Population Fragmented Nuclei (%): 17% and 36%
  Population Healthy Nuclei (%): 68% and 48%
  Population Hoechst High Intensity Objects (%): 2% and 8%
  Population Membrane Permeable-Phenotype (%): 0% and 9%
  Population Mitochondria Different-Phenotype (%): 2% and 5%
  Population Mitotic Cells (%): 37% and 76%
  Population Normal (%): 97% and 91%
  Population Pyknosed Nuclei (%): 14%
  Population Tubulin-Different-Phenotype (%): 26% and 65%
  Total Cell Count: 189 and 125
[1]; [8]
  Population Apoptotic (%): 45% and 27%
  Population Fragmented Nuclei (%): 14% and 27%
  Population Healthy Nuclei (%): 68% and 63%
  Population Hoechst High Intensity Objects (%): 5% and 3%
  Population Membrane Permeable-Phenotype (%): 1% and 2%
  Population Mitochondria Different-Phenotype (%): 2%
  Population Mitotic Cells (%): 54% and 72%
  Population Normal (%): 94% and 96%
  Population Pyknosed Nuclei (%): 16% and 9%
  Population Tubulin-Different-Phenotype (%): 32% and 28%
  Total Cell Count: 198 and 115
[2]; [3]
  Population Apoptotic (%): 38% and 54%
  Population Fragmented Nuclei (%): 6% and 7%
  Population Healthy Nuclei (%): 83% and 79%
  Population Hoechst High Intensity Objects (%): 7% and 5%
  Population Membrane Permeable-Phenotype (%): 0%
  Population Mitochondria Different-Phenotype (%): 43% and 58%
  Population Mitotic Cells (%): 61% and 45%
  Population Normal (%): 92% and 94%
  Population Pyknosed Nuclei (%): 10% and 12%
  Population Tubulin-Different-Phenotype (%): 27% and 25%
  Total Cell Count: 447 and 270
[2]; [4]
  Population Apoptotic (%): 32%
  Population Fragmented Nuclei (%): 9% and 4%
  Population Healthy Nuclei (%): 78% and 81%
  Population Hoechst High Intensity Objects (%): 8% and 7%
  Population Membrane Permeable-Phenotype (%): 0%
  Population Mitochondria Different-Phenotype (%): 40% and 66%
  Population Mitotic Cells (%): 67%
  Population Normal (%): 91% and 92%
  Population Pyknosed Nuclei (%): 12% and 13%
  Population Tubulin-Different-Phenotype (%): 23% and 31%
  Total Cell Count: 381 and 382
[2]; [5]
  Population Apoptotic (%): 21% and 38%
  Population Fragmented Nuclei (%): 8% and 9%
  Population Healthy Nuclei (%): 81% and 84%
  Population Hoechst High Intensity Objects (%): 3% and 5%
  Population Membrane Permeable-Phenotype (%): 1% and 0%
  Population Mitochondria Different-Phenotype (%): 24% and 30%
  Population Mitotic Cells (%): 78% and 61%
  Population Normal (%): 96% and 94%
  Population Pyknosed Nuclei (%): 10% and 6%
  Population Tubulin-Different-Phenotype (%): 15% and 16%
  Total Cell Count: 629 and 368
